PG9 binder = binders of HIV-1 gp120 antibody PG9, primary screen, biochemical, TR-FRET. HIV-1 gp120 / PG9 antibody interaction. TR-FRET gp120-PG9 antibody binding. inhibition, % at 6.7 µM. 0.43% of 360,000 active. AID 624416, 2012; in the data active = inhibition above about 8.5%
NR2E3 ag-1 = inhibitors of NR2E3-RetCOR corepressor binding, primary screen, NR2E3 agonist project, biochemical, TR-FRET, GST-NR2E3, biotin-RetCOR | Photoreceptor-specific nuclear receptor (Homo sapiens), Q9Y5X4 | 1536-well | inhibition of corepressor binding, % at 4.78 µM | 0.12% of 320,000 active;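 active = percent inhibition above the cutoff of mean plus 3 SD of all tested compounds, set per screening campaign, cut at about 20% in these data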;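 also: 0% = DMSO wells and 100% = biotin wells as full block of FRET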
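System: GST-tagged NR2E3 plus biotinylated RetCOR corepressor; Amount: 1.35 nM GST-tagged NR2E3 final; Dosing: single nominal compound dose of 4.8 µM; Schedule: 5 h incubation at 4 °C; Technique: TR-FRET with europium anti-GST and streptavidin-D2, 340 nm excitation; Controls: biotin wells as high control, 0.6% DMSO wells as low control.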
NR1D1 modulator = modulators of Rev-erb alpha DNA binding, primary screen, biochemical, FITC-DNA, fluorescence polarization, uHTS | Nuclear receptor subfamily 1 group D member 1 (Homo sapiens), P20393 | Rev-erbα–FITC-DNA binding, 90 min | activity, % at 10 µM | 0.79% of 370,000 active | AID 1259318, 2017;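 active = activity above about 14%, limit read from the data; passing the limit was not always enough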;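 also: 0% = DMSO wells with 35 nM protein and 100% = DMSO wells with 750 nM protein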
Target sequence (P20393 whole entry, looked up): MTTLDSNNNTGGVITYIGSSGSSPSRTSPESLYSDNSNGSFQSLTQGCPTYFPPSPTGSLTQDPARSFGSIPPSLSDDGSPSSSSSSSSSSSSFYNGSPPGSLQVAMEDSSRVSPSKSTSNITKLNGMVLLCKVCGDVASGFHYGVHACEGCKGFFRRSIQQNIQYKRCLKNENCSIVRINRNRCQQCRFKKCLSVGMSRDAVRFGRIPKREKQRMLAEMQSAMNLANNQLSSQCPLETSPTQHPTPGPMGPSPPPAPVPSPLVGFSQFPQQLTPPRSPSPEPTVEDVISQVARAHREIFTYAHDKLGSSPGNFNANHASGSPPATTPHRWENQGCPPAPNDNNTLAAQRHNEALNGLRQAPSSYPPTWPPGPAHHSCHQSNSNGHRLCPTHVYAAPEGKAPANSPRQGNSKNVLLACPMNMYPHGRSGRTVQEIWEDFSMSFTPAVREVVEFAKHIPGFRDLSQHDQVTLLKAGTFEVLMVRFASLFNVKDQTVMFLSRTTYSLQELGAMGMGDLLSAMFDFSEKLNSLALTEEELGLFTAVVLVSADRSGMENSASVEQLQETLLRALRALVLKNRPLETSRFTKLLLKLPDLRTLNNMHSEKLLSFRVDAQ
Neddylation inh = inhibitors of cullin neddylation, primary screen, biochemical, TR-FRET, uHTS, NAE and Ubc12; NEDD8-conjugating enzyme Ubc12 (Homo sapiens) + NEDD8-activating enzyme E1 regulatory …; 0.58% of 360,000 active; AID 651699, 2012; calls only at 25 µM; in the data active = inhibition above about 36%
NR2E3 ag-2 = NR2E3 agonists in two-hybrid cells, primary screen, cell-based, luminescence, CHO-S, Gal4-NCOR/VP16-NR2E3; Photoreceptor-specific nuclear receptor (Homo sapiens), Q9Y5X4; luciferase; inhibition of corepressor binding, % at 3.98 µM; 0.35% of 360,000 active; AID 602229, 2012;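 active = inhibition above the mean of all tested compounds plus 3 SD, cut at about 70% in these data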;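 also: 0% = DMSO with NR2E3 transfected cells and 100% = cells lacking NR2E3 construct; higher means lower luciferase signal from less NR2E3 corepressor binding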
NR2E3 ag conf = NR2E3 agonist confirmation in cells, cell-based, luminescence, CHO-S two-hybrid; inhibition, % at 3.98 µM; CHO-S mammalian two-hybrid NR2E3-NCOR, luciferase luminescence; shares compounds with NR2E3 ag-2; 51% of 2,300 active;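 active = average inhibition above a cutoff equal to the mean inhibition of all tested compounds plus one SD, cut at about 70% in these data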;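 also: 0% = DMSO in NR2E3 cells and 100% = DMSO in cells lacking NR2E3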
GAL4-VP16 luc = GAL4-VP16 reporter modulators, confirmation, counter-screen for NR2E3 agonist project, cell-based, luminescence, CHO-S, high throughput | shares compounds with NR2E3 ag-2 | CHO-S GAL4-VP16 luciferase reporter | inhibition, % at 3.98 µM | 29% of 2,300 active;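 active = mean inhibition above a cutoff equal to the average over all tested compounds plus one standard deviation, cut at about 70% in these data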;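 also: luciferase from a UAS reporter driven by GAL4-VP16 transactivation; 0% = DMSO with VP16-transfected cells and 100% = DMSO with cells lacking VP16; higher means less reporter light so more repression of VP16 activity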
* hit, by the source's call; i = inactive; . = not tested or not shown; + = active, no number. An excerpt weighted towards active compounds, which were near 2% of everything screened.

SMILES	PG9 binder	NR2E3 ag-1	NR1D1 modulator	Neddylation inh	NR2E3 ag-2	NR2E3 ag conf	GAL4-VP16 luc
CCOC(=O)N1CCC(NC(=O)C2CCCN(Cc3nc(-c4cccc(C)c4)oc3C)C2)CC1 (centres undefined)	-1	1	-2	i	75*	76*	68
C#CCNC(=O)C[C@H]1C[C@@]2(C(=O)OC)C(=C[C@H](C(C)(C)C)O[C@@H]2C)N(Cc2cccc3ccccc23)C1=O	.	.	6	.	.	.	.
O=C(CSc1ncnc2ccccc12)NCCc1ccccc1	2	-2	-4	i	2	.	.
Cc1cc(/C=N/n2cnnc2)c(C)n1-c1ccc(OCc2ccc(Cl)cc2)cc1	-2	3	1	i	102*	98*	87*
O=C(NCc1ccccc1CN1CCCC1)c1cccc(N2CCCC2=O)c1	1	6	-2	i	78*	-7	-9
O=C(Nc1cccc(S(=O)(=O)Nc2ccc(Cl)cc2)c1)c1ccc(Cl)nc1	2	7	7	i	74*	59	76*
O=c1c(Cl)c(N2CCN(c3ccc(F)cc3)CC2)cnn1C12CC3CC(CC(C3)C1)C2	-1	1	-4	i	64	71*	22
O=S1(=O)c2cccc3cccc(c23)N1Cc1nnc(-c2ccccc2Br)o1	-4	-6	3	i	69	87*	72*
Cc1nn(-c2nc3ccccc3[nH]2)c(=O)c2ccccc12	2	3	-2	.	53	65	25
O=S(=O)(c1ccccc1)N1CCC(O)(CSc2ccc(Cl)cc2)CC1	-1	1	1	i	78*	95*	79*
Cc1nn(-c2ccc3ccccc3c2)c(=O)c2ccccc12	0	-2	4	i	-126	.	.
O=C(NCc1ccccc1)[C@H]1CCCN1C(=O)[C@H]1CCCN1C(=O)c1ccc(F)c(C(F)(F)F)c1	-1	.	2	.	.	.	.
Cc1ccc(Cn2cc(CN(C(C)(C)C)S(=O)(=O)c3ccccc3Br)nn2)cc1	.	.	8	.	.	.	.
COc1ccc(/C=N/NC(=O)c2cc3c(ccc4ccccc43)o2)cc1OC	-1	.	3	.	-41	.	.
N#CC1=C(N)Oc2cc3ccccc3cc2C1c1cccnc1 (centres undefined)	-1	0	-2	i	-125	.	.
O=C(NC1CCCCN(Cc2cccc(C(F)(F)F)c2)C1=O)c1ccc(F)c(F)c1 (centres undefined)	.	.	5	.	.	.	.
COc1cccc2sc(Nc3nc(-c4ccccn4)cs3)nc12	.	2	.	i	97*	100*	-25
CC(C)(C)N1Cc2nnn(CC3CCCCC3)c2-c2cc(F)ccc2S1(=O)=O	.	.	-1	.	.	.	.
COc1ccc(CCn2c(SCC(=O)Nc3cc(C)on3)nc3ccccc3c2=O)cc1OC	0	-2	-3	i	-9	.	.
CC(C)CN1C(=O)C[C@@]2(C(=O)N(C)c3ccc(NS(=O)(=O)C4CC4)cc32)C1c1ccccc1 (some centres undefined)	.	.	-1	.	.	.	.
O=S(=O)(c1ccc2c(c1)OCCO2)N1CCC(n2nnc3cc(C(F)(F)F)ccc32)CC1	-1	4	3	i	52	42	18
CC1CC(OC(=O)c2ccccc2)CC(C)(C)N1 (centres undefined)	.	.	-1	.	.	.	.
O=C(CCCN1C(=O)S/C(=C\c2ccccc2)C1=O)NNC(=O)c1ccccc1O	0	8	1	i	50	60	53
Cc1ccc(NC(=O)O/N=C/c2c(C)nn(C(C)(C)C)c2C)cc1Cl	1	4	-1	i	100*	83*	96*
O=S(=O)(NCCN1CCOCC1)c1ccc2ccccc2c1	-1	.	2	i	26	.	.
SMILES	PG9 binder	NR2E3 ag-1	NR1D1 modulator	Neddylation inh	NR2E3 ag-2	NR2E3 ag conf	GAL4-VP16 luc
COc1cc(NC(=O)c2cc(=O)[nH]c3ccc(S(=O)(=O)N4CCOCC4)cc23)cc(OC)c1	0	.	-3	i	-10	.	.
CCCCC(=O)N1CCN(C(=O)c2ccc3c(c2)nc(C)n3C2CCCC2)CC1	.	.	-8	.	.	.	.
Cc1nc2ncnn2c(N2CCN(c3cccc(C(F)(F)F)c3)CC2)c1C	-3	-4	-1	i	71*	72*	47
O=c1cc(C(F)(F)F)nc(SC/C=C/c2ccccc2)[nH]1	.	1	.	i	52	77*	29
Cc1ccc([C@@H]2CC=C(C(=O)O)[C@H](c3ccc(Br)cc3)N2S(=O)(=O)c2ccc(C)cc2)cc1	0	.	-2	i	64	25	4
COc1ccc(NS(=O)(=O)c2cccc(NC(=O)c3ccc(Cl)nc3)c2)cc1	1	5	-4	i	83*	84*	78*
CCCCn1c(NC(=O)CC)c(C#N)c2nc3ccccc3nc21	0	-1	.	i	12	.	.
COc1cc(C(C)=O)ccc1O	-2	-2	-4	i	-12	.	.
CCOc1ccc(NC(=O)CCSc2ccc(C)cc2)cc1	0	3	1	i	-13	.	.
CC(C)(C)c1ccc(-n2ncc3c2CCCC3NC(=O)CCN2CCCO2)cc1 (centres undefined)	0	1	0	i	66	-9	41
Cc1ccc(-n2nc3c(=O)n(C(C)C(=O)NCCCc4ccccc4)nc(C)c3c2C)cc1 (centres undefined)	0	-3	3	i	51	19	38
Cc1cc(C)nc(SCC(=O)Nc2ccc(N3CCOCC3)c(Cl)c2)n1	0	2	-4	i	74*	89*	79*
CN(CC(=O)Nc1cccc(F)c1)C(=O)c1cc(S(=O)(=O)N2CCN(c3ccccc3)CC2)ccc1Cl	-1	2	1	i	54	37	44
c1ccc2c(c1)[nH]c1c(N3CCCC3)ncnc12	-3	-6	1	i	63	49	37
Cc1ccc(C)c(N2CCN(c3ccc4cc(S(=O)(=O)N5CCCCC5)ccc4n3)CC2)c1	1	0	12	i	17	.	.
CCCCCCN1CCS(=O)(=O)N(Cc2ccc(OC)cc2)C(C(=O)OC)C1 (centres undefined)	.	.	-1	.	.	.	.
N#C/C(=N\Nc1cccc([N+](=O)[O-])c1)C(=O)c1ccc(Br)cc1	0	-1	3	i	95*	99*	86*
O=C(Nc1ccc(-n2ccc(C(F)(F)F)n2)cc1)Nc1cccc(Cl)c1	0	-1	4	i	82*	99*	75*
CC(=O)c1c2c3c(cccc3n(C)c1=O)C(=O)c1ccccc1-2	.	0	.	.	.	.	.
CCC(C(=O)c1ccc(O)cc1)c1ccccc1 (centres undefined)	1	1	-5	i	6	.	.

Screening data from PubChem.
